# According to PubChem BioAssay AID686992 (Broad Institute, 2013):
# Among all 260,000 compounds or so, about 960 (0.37%) were called active.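 Rule for the calls: active = mean E-selectin-positive cell signal at least 10% of the positive control, reached in at least 60% of replicates, without over 20% cell loss; inconclusive = no rule given, readout overlaps actives, possibly toxicity-flagged; inactive = the rest, including those meeting only one limit.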 The full list was thinned out, with actives kept by preference.
# Biological target: E-selectin (Homo sapiens) (UniProt P16581)
# Sequence (P16581 whole entry, looked up): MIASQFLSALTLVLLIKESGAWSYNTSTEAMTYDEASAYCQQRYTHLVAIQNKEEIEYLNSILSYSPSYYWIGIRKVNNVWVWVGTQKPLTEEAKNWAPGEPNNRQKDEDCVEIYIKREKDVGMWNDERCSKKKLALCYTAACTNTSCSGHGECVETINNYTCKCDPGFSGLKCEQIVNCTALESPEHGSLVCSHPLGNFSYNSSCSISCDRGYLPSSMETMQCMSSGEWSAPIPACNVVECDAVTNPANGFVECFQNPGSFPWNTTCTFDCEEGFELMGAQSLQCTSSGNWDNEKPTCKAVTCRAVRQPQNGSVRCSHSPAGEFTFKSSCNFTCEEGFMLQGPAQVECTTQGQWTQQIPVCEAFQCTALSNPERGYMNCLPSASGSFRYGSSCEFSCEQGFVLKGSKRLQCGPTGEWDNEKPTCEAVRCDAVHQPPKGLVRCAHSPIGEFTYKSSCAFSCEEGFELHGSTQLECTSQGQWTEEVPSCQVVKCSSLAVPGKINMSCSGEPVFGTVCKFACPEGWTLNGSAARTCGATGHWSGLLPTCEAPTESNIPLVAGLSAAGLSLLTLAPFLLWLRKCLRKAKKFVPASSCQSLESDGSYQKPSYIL
# Test: inducers of endothelial E-selectin expression – imaging, HUVEC, immunofluorescence imaging, single point, primary screen (AID 686992);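 note: signal is the percent of cells scored E-selectin positive by PE staining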
# Conditions: at 7.58 µM, stronger effect = higher value, normalized: neutral wells 0, TNF-alpha wells 100
# Outline: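 Read-out: % PE-positive cells | Test system: HUVEC | Doses: One compound dose added by pin transfer | Buffer or medium: EGM-2 over gelatin coat | Signal: Immunofluorescence imaging | Benchmarks: TNF-alpha, DMSO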
row,SMILES,activation
1,C[C@@H]1CN([C@H](C)CO)C(=O)c2cccc(NC(=O)c3cnccn3)c2O[C@@H]1CN(C)Cc1ccncc1,-11.9% (inactive)
2,COc1cccc(-c2ccc3c(c2)N(Cc2ccccc2OC)C(=O)C(C)S3)c1 (stereo not drawn),-0.102% (inactive)
3,C[C@H](CO)N1C[C@H](C)[C@@H](CN(C)C(=O)NC2CCCCC2)Oc2c(NC(=O)Nc3ccc(F)cc3)cccc2C1=O,42.3% (active)
4,COc1ccc2sc(-c3ccc(N(C)C)cc3)c(C#CCO)c2c1,0.712% (inactive)
5,CCNC(=O)CC1C(=O)N(c2ccc(OC)cc2)C(=O)N1CCOC (stereo not drawn),35.7% (active)
6,Cc1ccc(C(=O)NCC(=O)NCc2cc(=O)n(C)c(=O)n2C)cc1,0.0495% (inactive)
7,CC(Sc1ccc(S(=O)(=O)N2CCN(C)CC2)cn1)C(=O)NC1CCCC(C)C1C (stereo not drawn),-0.0545% (inactive)
8,COc1cc(OC)cc(-c2cc3ccc(F)cc3cn2)c1,0.221% (inactive)
9,Cc1ccc(C(=O)N2CCCc3ccccc32)c(Cl)c1,-0.261% (inactive)
10,CO[C@H]1CN(C)C(=O)c2ccc(NC(C)=O)cc2OC[C@@H](C)N(C(=O)c2ccncc2)C[C@@H]1C,0.486% (inactive)
11,COc1ccc(S(=O)(=O)N(C)C[C@@H]2Oc3ccc(NC(=O)Nc4c(C)noc4C)cc3C(=O)N([C@H](C)CO)C[C@@H]2C)cc1,-0.053% (inactive)
12,COc1ccc(C(=O)Nc2ccccc2C(=O)N2CCN(c3ccccc3)CC2)cc1,0.169% (inactive)
13,C[C@@H]1CN([C@H](C)CO)C(=O)Cc2cc(NC(=O)Cc3cn(C)c4ccccc34)ccc2O[C@@H]1CN(C)Cc1ccc(C(F)(F)F)cc1,275% (active)
14,NC(=S)NN=Cc1ccc(OC(=O)COc2cc(Cl)c(Cl)cc2Cl)cn1,0.0825% (inactive)
15,C[C@H]1CN([C@@H](C)CO)C(=O)Cc2cc(NC(=O)CCC(F)(F)F)ccc2O[C@H]1CN(C)C(=O)NC1CCCCC1,0.0445% (inactive)
16,CN[C@H]1C[C@H]2c3cc(Oc4ccccc4C)ccc3CCN2C(=O)[C@H]1[C@H](C)O,-1.54% (inactive)
17,COC(=O)C[C@H]1CC[C@@H](NC(=O)c2ccccc2)[C@@H](CO)O1,-0.322% (inactive)
18,C[C@H](CO)N1C[C@H](C)[C@@H](CN(C)Cc2ccc(C(F)(F)F)cc2)OCc2ccccc2-c2c(n(C)c3ccccc23)C1=O,-0.577% (inactive)
19,CC1CC(=O)Nc2ccccc2N1C(=O)COc1ccc2cc(Br)ccc2c1 (stereo not drawn),0.0775% (inactive)
20,CCCNC(=O)c1cc2c(c(-c3cccc(-c4ccc(C#N)cc4)c3)n1)[C@@H](CCO)N(C(=O)CC)C2,1.79% (inactive)
21,C[C@@H]1CN([C@H](C)CO)C(=O)c2cc(Br)cnc2O[C@@H]1CN(C)C(=O)C1CC1,118% (active)

row,SMILES,activation
1,Cc1cccc(NS(=O)(=O)c2cccc(C(=O)NNC(=O)c3ccccc3O)c2)c1,-0.07% (inactive)
2,O=Cc1cn(Cc2ccccc2)nc1-c1cccnc1,2.7% (inactive)
3,O=C(c1ccc(F)cc1)N1CC(=O)N2[C@@H](CO)[C@@H](c3ccc(C#Cc4ccc(F)cc4)cc3)[C@@H]2C1,-0.811% (inactive)
4,CCCCCCN1C[C@H](O)[C@@H](n2cc(C3CC3)nn2)C[C@@H]1c1ccc(Cl)cc1,-0.106% (inactive)
5,CCCC(=O)Nc1ccc2c(c1)C(=O)N(C)[C@@H]1CC[C@H](CC(=O)Nc3cn(C)nc3C)O[C@H]1CO2,-0.018% (inactive)
6,COCCCn1c(-c2cccs2)nc2nc3ccccc3nc21,42.8% (active)
7,CN(C)C(=O)c1ccc(-c2ccccc2[C@H]2[C@@H](CO)N(C(=O)C3CCCCC3)[C@H]2C#N)cc1,0.141% (inactive)
8,COc1ccc(C2/C(=C(/O)c3ccccc3)C(=O)C(=O)N2C)c(OC)c1 (stereo not drawn),0.122% (inactive)
9,C[C@@H]1CN([C@H](C)CO)C(=O)c2c(c3ccccc3n2C)-c2ccccc2CO[C@@H]1CN(C)Cc1ccc(F)cc1,-0.183% (inactive)
10,O=C(NC[C@H]1[C@@H](c2ccccc2)[C@H](CO)N1CC1CC1)c1cccnc1,0.036% (inactive)
11,Cc1ccc(CSc2nc(-c3ccccc3)c(C#N)c(=O)[nH]2)cc1,2.35% (inactive)
12,C[C@H]1CN([C@@H](C)CO)C(=O)Cc2cc(NC(=O)Nc3ccc(F)cc3)ccc2O[C@H]1CN(C)C(=O)Nc1ccc(C(F)(F)F)cc1,29.7% (active)
13,Cc1ccc(C)c(C(O)c2ncc(-c3cccc4ccccc34)[nH]2)c1 (stereo not drawn),-0.22% (inactive)
14,CCOc1cnc(C(=O)NNC(=O)c2ccccc2Br)o1,180% (active)
15,COCCn1c(SCC(=O)c2[nH]c(C)c(C(C)=O)c2C)nc2ccccc2c1=O,-0.059% (inactive)
16,CCN1C(=O)N[C@@H]2C[C@H](C(=O)N3CCCC3)[C@H](C)[C@H](c3ccccc3)C[C@@H]21,-0.199% (inactive)
17,COc1ccc(CCN2C(=O)N(c3ccc(OC)cc3)C(=O)C2CC(=O)Nc2ccc(OC)cc2)cc1 (stereo not drawn),4.19% (inactive)
18,C[C@@H]1CN([C@H](C)CO)C(=O)c2cccc(NC(=O)Nc3ccccc3)c2O[C@@H]1CN(C)C(=O)NC1CCCCC1,0.168% (inactive)
19,COC(=O)N1Cc2ccnnc2CC1c1ccccc1Br (stereo not drawn),-0.184% (inactive)
20,COC(=O)C[C@H]1CC[C@H]2[C@@H](COc3ccc(NC(=O)C4CC4)cc3C(=O)N2C)O1,84.9% (active)
21,Cc1c(C(=O)Nc2cccc(-c3nnc4n3CCCCC4)c2)oc2ccccc12,-1.41% (inactive)

row,SMILES,activation
1,COCC(=O)N1[C@H](C(=O)N2CCN(C)CC2)[C@@H](CO)[C@@H]2Cn3c(ccc(C4=CCCC4)c3=O)[C@@H]21,0.129% (inactive)
2,CC(C)NC(=O)N(C)C[C@H]1Oc2ccc(NC(=O)CCC(F)(F)F)cc2CC(=O)N([C@@H](C)CO)C[C@@H]1C,50.4% (active)
3,Cc1ccc(Nc2nc(-c3sc(NC(=O)c4ccccc4)nc3C)cs2)cc1,0.138% (inactive)
4,CCCCCCCNC(=O)C1(CC2CC(c3cccc(Br)c3)=NO2)CCN(C(=O)c2cc(OCC)c(OCC)c(OCC)c2)CC1 (stereo not drawn),0.076% (inactive)
5,COc1ccc2c(c1)c(=Cc1ccc(N(C)C)cc1)c1cc(-c3ccccc3)[n+](C)n12,197% (active)
6,CCCc1ccc(S(=O)(=O)N2CCN(C(=O)c3cc(C)on3)CC2)cc1,-0.187% (inactive)
7,O=C(C[C@@H]1C[C@H]2c3cc(NC(=O)NC4CCCC4)ccc3O[C@H]2[C@@H](CO)O1)NC1CCCCC1,0.37% (inactive)
8,COc1ccc(NC(=O)CCCOc2ccc(C(C)=O)cc2)cc1S(=O)(=O)N1CCCCC1,-6.06% (inactive)
9,O=C(c1ccco1)N1CCN(C(=S)Nc2cc(F)cc(F)c2)CC1,-1.13% (inactive)
10,C[C@H](CO)N1C[C@H](C)[C@H](CN(C)Cc2ccc(C(=O)O)cc2)Oc2ccc(NC(=O)NC3CCCCC3)cc2C1=O,1.59% (inactive)
11,COC(=O)C[C@H]1CC[C@H]2[C@@H](COc3ccc(NC(=O)Nc4cccc(F)c4)cc3C(=O)N2C)O1,-0.114% (inactive)
12,COc1ccc(C2=NN(C(C)=O)C(c3ccccc3)C2)cc1 (stereo not drawn),0.176% (inactive)
13,COc1ccc2c3c(n(C)c2c1)[C@@H](CO)N(C(=O)c1cnccn1)CC31CCN(C(C)=O)CC1,-0.0775% (inactive)
14,CCCCSCCCNC(=O)C1CCC(CNS(=O)(=O)c2ccc(NC(C)=O)cc2)CC1 (stereo not drawn),58.2% (active)
15,O=C(c1ccccc1)N1C[C@@H]2[C@H](c3ccccc31)[C@@H](CO)N2Cc1cc(F)ccc1F,0.162% (inactive)
16,N#C[C@@H]1[C@@H](c2ccccc2)[C@H](CO)N1C(=O)c1cc(Cl)cc(Cl)c1,0.0965% (inactive)
17,C[C@@H](CN1C2=NC[C@@H](Cc3ccccc3)N2C[C@H]1Cc1ccc(O)cc1)NC(=O)CCC1CCCCC1,-4.54% (inactive)
18,CCCc1ccc(OCCNC(=O)c2ccccc2Br)cc1,0.473% (inactive)
19,O=C(C[C@H]1CC[C@@H]2[C@H](COC[C@H](O)CN2CCC(F)(F)F)O1)NCC1CC1,-0.0615% (inactive)
20,Cc1ccc(CC2(C)C(=O)Nc3ccc(OC(F)(F)F)cc32)cc1 (stereo not drawn),-0.201% (inactive)
21,CC(C)NC(=O)Nc1ccc2c(c1)C(=O)N([C@@H](C)CO)C[C@@H](C)[C@H](CN(C)Cc1ccc(-c3ccccc3)cc1)O2,0.764% (inactive)
